Active and inactive are the calls of the source. The rule behind the calls is not given here.
How the values were obtained:
[1] = AUC in intraduodenally dosed Sprague-Dawley rat plasma measured over 4 hrs by LC/MS/MS analysis; format: ADME, organism-based; parameters: time < 4 hr, route intraduodenal; details: Sprague-Dawley, plasma
Outline: (§1)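 Abbreviated rat screen: surgically prepared rats were dosed intraduodenally. Plasma was sampled over 4 h, and liver was collected at the 4 h end point. Plasma was precipitated with two volumes of ACN plus internal standard. Liver was weighed and homogenized in 2 volumes of 20% Hanks buffered salt solution/80% ACN. Both were quantified by LC/MS/MS.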

[2] = Half life in rat liver microsomes at 3 uM by LC/MS/MS analysis; format: ADME
Outline: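 Pooled liver microsomes were run in triplicate per species. Each incubation held 3 μM test compound in 0.1 M potassium phosphate pH 7.4 at 37 °C, with 0.9 mg/mL microsomal protein, 0.033 mM MgCl2 and an NADPH-regenerating system. Proteins were precipitated with two volumes of ACN containing internal standard, and supernatants were analysed by LC/MS/MS.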

[3] = Apparent terminal half life in Sprague-Dawley rat at 5 mg/kg, iv by LC/MS/MS analysis; format: ADME, organism-based; parameters: dose 5 mg/kg, route intravenous; details: in vivo, read-out: betat1/2(app) (converted)
Hepatitis C virus [4] = assay: Antiviral activity against Hepatitis C virus genotype 1b Con1 after 4 days by cell-based replicon assay; format: functional, organism-based, Hepacivirus hominis; details: isolate Con1, 96 h
[5] = Genotoxicity in micronucleus (unknown origin)
Hepatitis C virus [6] = assay: Antiviral activity against Hepatitis C virus genotype 1a H77 assessed as inhibition of HCV replicon-encoded Renilla luciferase reporter activity after 4 days by cell-based HCV replicon assay; format: functional, organism-based, Hepacivirus hominis; details: genotype 1a H77, 96 h
Homo sapiens [7] = assay: Cardiovascular toxicity in Hepatitis C virus genotype 1 infected human assessed as junctional rhythm disturbances at 120 mg, po by electrocardiography; format: organism-based; details: in vivo
Homo sapiens [8] = assay: Cardiovascular toxicity in Hepatitis C virus genotype 1 infected human assessed as PR-interval prolongation at 120 mg, po by electrocardiography; format: organism-based; details: in vivo
Homo sapiens [9] = assay: Cardiovascular toxicity in Hepatitis C virus genotype 1 infected human assessed as mild bradycardia at 120 mg, po by electrocardiography; format: organism-based; details: in vivo
Homo sapiens [10] = assay: Cardiovascular toxicity in healthy human assessed as junctional rhythm disturbances at 120 mg, po by electrocardiography; format: organism-based; details: in vivo
Homo sapiens [11] = assay: Cardiovascular toxicity in healthy human assessed as PR-interval prolongation at 120 mg, po by electrocardiography; format: organism-based; details: in vivo
Homo sapiens [12] = assay: Cardiovascular toxicity in healthy human assessed as mild bradycardia at 120 mg, po by electrocardiography; format: organism-based; details: in vivo
Hepatitis C virus [13] = assay: Antiviral activity against Hepatitis C virus genotype 1 infected in human assessed as reduction in plasma viral load administered orally measured after 12 hrs; format: functional, organism-based; details: Hepacivirus hominis
Outline: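 HCV genotype 1-infected subjects received single oral doses of 10, 60 or 120 mg. Plasma HCV RNA was followed, and mean log10 reduction in viral load was read 12 h after dosing.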

[14] = Terminal half life in po dosed human; format: ADME, organism-based; details: in vivo, read-out: beta t1/2 (converted)
[15] = Tmax in po dosed human; format: ADME, organism-based; details: in vivo
Salmonella typhimurium = assay: Mutagenicity in Salmonella typhimurium by Ames test; format: toxicity, organism-based; details: salmonella enterica subsp. enterica serovar typhimurium
Cytochrome P450 3A4 = Cytochrome P450 3A4 (Homo sapiens, UniProt P08684); assay: Inhibition of CYP3A4 (unknown origin); format: ADME
[16] = Binding affinity to P-glycoprotein (unknown origin); format: ADME; details: human
[17] = Drug uptake into human hepatocytes by silicone oil layer method; format: ADME, cell-based, Hepatocyte
[18] = Drug uptake into dog hepatocytes by silicone oil layer method; format: ADME, cell-based, Canis lupus familiaris, Hepatocyte
[19] = Drug uptake into Sprague-Dawley rat hepatocytes by silicone oil layer method; format: ADME, cell-based, Hepatocyte
[20] = Ratio of drug level in liver to plasma in Beagle dog at 14 mg/kg, po measured after 24 hrs by LC/MS/MS analysis; format: ADME, organism-based, Canis lupus familiaris; parameters: dose 14 mg/kg, route oral
Outline: (§2)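 Single oral dose (dog 14 mg/kg, rat 15 mg/kg), with liver and plasma sampled 24 h post-dose. Plasma was precipitated with two volumes of ACN containing internal standard and centrifuged. Tissue was weighed and homogenized in 2 volumes of 20% Hanks buffer/80% ACN. LC/MS/MS used a C18 column at 60 °C, ammonium formate/formic acid water–methanol gradient, and SRM detection. LLQ was 5 nM. Ratio is liver over plasma level.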

[21] = Ratio of drug level in liver to plasma in Sprague-Dawley rat at 15 mg/kg, po administered via gavage measured after 24 hrs by LC/MS/MS analysis; format: ADME, organism-based; parameters: dose 15 mg/kg, route oral; outline: as §2
[22] = Oral bioavailability in cynomolgus monkey at 3 mg/kg administered via gavage by LC/MS/MS analysis; format: ADME, organism-based, Macaca fascicularis; details: in vivo
[23] = Oral bioavailability in Beagle dog by LC/MS/MS analysis; format: ADME, organism-based, Canis lupus familiaris; details: in vivo
[24] = tested on: Human immunodeficiency virus; assay: Antiviral activity against Human immunodeficiency virus; format: functional, organism-based
[25] = tested on: Canine parainfluenza virus; assay: Antiviral activity against Canine parainfluenza virus; format: functional
[26] = tested on: Bovine viral diarrhea virus 1; assay: Antiviral activity against Bovine viral diarrhea virus; format: functional, organism-based
[27] = Cytotoxicity against human HuH7 cells; format: cell-based; details: Huh-7 cells
[28] = Oral bioavailability in Sprague-Dawley rat at 15 mg/kg administered via gavage by LC/MS/MS analysis; format: ADME, organism-based; details: in vivo
[29] = AUC in Sprague-Dawley rat at 15 mg/kg, po administered via gavage by LC/MS/MS analysis; format: ADME, organism-based; parameters: dose 15 mg/kg, route oral; details: plasma
Liver = assay: Drug uptake in intraduodenally dosed Sprague-Dawley rat liver measured per gm of tissue over 4 hrs by LC/MS/MS analysis; format: ADME, organism-based; details: in vivo, other; outline: as §1

Chain of Cytochrome P450 3A4 (P08684 whole entry): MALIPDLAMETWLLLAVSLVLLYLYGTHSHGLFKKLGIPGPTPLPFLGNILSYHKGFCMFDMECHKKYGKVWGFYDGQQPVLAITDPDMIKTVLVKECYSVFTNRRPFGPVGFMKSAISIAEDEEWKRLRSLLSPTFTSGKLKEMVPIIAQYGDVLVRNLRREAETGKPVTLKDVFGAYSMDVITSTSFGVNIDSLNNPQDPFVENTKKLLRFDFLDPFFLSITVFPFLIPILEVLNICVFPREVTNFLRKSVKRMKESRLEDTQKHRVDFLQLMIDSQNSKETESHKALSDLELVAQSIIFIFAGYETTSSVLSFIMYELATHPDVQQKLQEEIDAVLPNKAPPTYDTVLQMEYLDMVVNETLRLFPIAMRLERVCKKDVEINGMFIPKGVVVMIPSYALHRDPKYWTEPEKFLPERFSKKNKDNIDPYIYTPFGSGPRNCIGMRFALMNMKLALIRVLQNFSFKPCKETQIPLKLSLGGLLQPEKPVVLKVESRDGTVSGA

C=C[C@@H]1C[C@]1(NC(=O)[C@@H]1C[C@@H](Oc2nccc3cc(OC)ccc23)CN1C(=O)[C@@H](NC(=O)OC(C)(C)C)C(C)(C)C)C(=O)NS(=O)(=O)C1CC1
AUC at 4 h [1]: 10.4 µM·h | half-life at 3 µM [2]: > 1 h | half-life [3]: 4.4 h | EC50 (Hepatitis C virus [4]): 2.8 nM | Activity [5]: Non-toxic | EC50 (Hepatitis C virus [6]): 8.3 nM | Activity (Homo sapiens [7]): Toxic | Activity (Homo sapiens [8]): Toxic | Activity (Homo sapiens [9]): Toxic | Activity (Homo sapiens [10]): Toxic | Activity (Homo sapiens [11]): Toxic | Activity (Homo sapiens [12]): Toxic | Activity (Hepatitis C virus [13]): Dose-dependent effect | half-life [14]: 4 h | Tmax [15]: 1.5 h | Activity (Salmonella typhimurium): Non-toxic | IC50 (Cytochrome P450 3A4): 2000 nM | Activity [16]: Active | Km [17]: 1.4 µM | Km [18]: 1.4 µM | Km [19]: 1.4 µM | Kp at 24 h [20]: 75 | Kp at 24 h [21]: 136 | bioavailability [22]: < 1% | bioavailability [23]: 51% | Activity [24]: inactive | Activity [25]: inactive | Activity [26]: inactive | CC50 [27]: > 100000 nM | bioavailability [28]: 18% | AUC [29]: 14.1 µM·h | Drug uptake (Liver): 64710 ng

From ChEMBL document CHEMBL3124900, “Discovery and early clinical evaluation of BMS-605339, a potent and orally efficacious tripeptidic acylsulfonamide NS3 protease inhibitor for the treatment of hepatitis C virus infection” (J Med Chem, 2014)
